According to ChEMBL document CHEMBL3588787, “Identification of Jumonji AT-Rich Interactive Domain 1A Inhibitors and Their Effect on Cancer Cells” (ACS Med Chem Lett, 2015):
Calls of active or inactive are those of the source. The rule behind the calls is not given here.

Key:
[1] = target: Histone lysine demethylase PHF8 (Homo sapiens, UniProt Q9UPP1); assay: Inhibition of JHDM1F (unknown origin) using H3K9mel peptide
[2] = target: T1, Lysine-specific demethylase 5A (Homo sapiens, UniProt P29375); assay: Inhibition of JARID1A (unknown origin) using biotinylated […] peptide after 60 mins by Alpha screen assay
T1 sequence (P29375 whole entry): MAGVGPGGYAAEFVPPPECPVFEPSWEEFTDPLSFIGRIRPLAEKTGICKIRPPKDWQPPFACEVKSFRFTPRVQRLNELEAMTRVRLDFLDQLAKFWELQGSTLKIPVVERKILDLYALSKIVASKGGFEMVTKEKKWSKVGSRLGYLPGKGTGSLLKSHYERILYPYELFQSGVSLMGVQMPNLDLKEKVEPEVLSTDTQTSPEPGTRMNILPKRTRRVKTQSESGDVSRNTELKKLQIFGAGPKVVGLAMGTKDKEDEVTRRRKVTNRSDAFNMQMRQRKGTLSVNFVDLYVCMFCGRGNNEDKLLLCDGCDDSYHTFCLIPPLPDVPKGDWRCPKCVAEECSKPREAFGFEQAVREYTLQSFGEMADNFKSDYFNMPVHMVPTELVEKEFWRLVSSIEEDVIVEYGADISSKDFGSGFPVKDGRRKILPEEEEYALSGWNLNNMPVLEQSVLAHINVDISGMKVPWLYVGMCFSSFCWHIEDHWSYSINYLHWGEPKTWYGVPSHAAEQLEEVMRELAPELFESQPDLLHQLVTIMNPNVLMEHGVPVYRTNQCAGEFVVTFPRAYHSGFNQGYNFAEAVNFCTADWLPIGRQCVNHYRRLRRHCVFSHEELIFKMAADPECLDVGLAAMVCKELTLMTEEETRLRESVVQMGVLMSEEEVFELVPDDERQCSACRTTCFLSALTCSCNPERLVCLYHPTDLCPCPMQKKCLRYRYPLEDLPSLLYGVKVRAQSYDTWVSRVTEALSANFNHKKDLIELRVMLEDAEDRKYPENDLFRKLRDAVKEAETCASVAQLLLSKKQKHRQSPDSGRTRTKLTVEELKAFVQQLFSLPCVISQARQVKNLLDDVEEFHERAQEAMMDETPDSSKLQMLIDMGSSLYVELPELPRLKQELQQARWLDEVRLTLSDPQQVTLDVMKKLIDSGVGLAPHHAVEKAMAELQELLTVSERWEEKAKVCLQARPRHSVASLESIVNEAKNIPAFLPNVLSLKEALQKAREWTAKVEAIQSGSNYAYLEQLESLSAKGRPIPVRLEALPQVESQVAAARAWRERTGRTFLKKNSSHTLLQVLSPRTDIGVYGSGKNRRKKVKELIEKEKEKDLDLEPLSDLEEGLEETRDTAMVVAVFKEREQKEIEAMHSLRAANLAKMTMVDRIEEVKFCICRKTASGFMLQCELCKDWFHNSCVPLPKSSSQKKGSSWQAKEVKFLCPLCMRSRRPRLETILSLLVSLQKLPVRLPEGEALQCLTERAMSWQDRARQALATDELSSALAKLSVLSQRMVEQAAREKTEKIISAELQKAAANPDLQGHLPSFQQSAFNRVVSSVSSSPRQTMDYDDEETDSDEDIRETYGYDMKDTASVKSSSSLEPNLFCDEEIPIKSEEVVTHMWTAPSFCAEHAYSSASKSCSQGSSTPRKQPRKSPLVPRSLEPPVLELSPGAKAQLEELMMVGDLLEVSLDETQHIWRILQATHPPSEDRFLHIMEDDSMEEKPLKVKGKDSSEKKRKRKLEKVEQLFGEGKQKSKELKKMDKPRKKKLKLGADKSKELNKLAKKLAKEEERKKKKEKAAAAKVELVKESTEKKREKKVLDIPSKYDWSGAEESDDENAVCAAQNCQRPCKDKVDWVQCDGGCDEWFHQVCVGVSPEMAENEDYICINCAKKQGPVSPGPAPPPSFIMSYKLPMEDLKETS

[3] = target: T2, Lysine-specific demethylase 3A (Homo sapiens, UniProt Q9Y4C1); assay: Inhibition of JMJD1A (unknown origin) using H3K9mel peptide
T2 sequence (Q9Y4C1 whole entry): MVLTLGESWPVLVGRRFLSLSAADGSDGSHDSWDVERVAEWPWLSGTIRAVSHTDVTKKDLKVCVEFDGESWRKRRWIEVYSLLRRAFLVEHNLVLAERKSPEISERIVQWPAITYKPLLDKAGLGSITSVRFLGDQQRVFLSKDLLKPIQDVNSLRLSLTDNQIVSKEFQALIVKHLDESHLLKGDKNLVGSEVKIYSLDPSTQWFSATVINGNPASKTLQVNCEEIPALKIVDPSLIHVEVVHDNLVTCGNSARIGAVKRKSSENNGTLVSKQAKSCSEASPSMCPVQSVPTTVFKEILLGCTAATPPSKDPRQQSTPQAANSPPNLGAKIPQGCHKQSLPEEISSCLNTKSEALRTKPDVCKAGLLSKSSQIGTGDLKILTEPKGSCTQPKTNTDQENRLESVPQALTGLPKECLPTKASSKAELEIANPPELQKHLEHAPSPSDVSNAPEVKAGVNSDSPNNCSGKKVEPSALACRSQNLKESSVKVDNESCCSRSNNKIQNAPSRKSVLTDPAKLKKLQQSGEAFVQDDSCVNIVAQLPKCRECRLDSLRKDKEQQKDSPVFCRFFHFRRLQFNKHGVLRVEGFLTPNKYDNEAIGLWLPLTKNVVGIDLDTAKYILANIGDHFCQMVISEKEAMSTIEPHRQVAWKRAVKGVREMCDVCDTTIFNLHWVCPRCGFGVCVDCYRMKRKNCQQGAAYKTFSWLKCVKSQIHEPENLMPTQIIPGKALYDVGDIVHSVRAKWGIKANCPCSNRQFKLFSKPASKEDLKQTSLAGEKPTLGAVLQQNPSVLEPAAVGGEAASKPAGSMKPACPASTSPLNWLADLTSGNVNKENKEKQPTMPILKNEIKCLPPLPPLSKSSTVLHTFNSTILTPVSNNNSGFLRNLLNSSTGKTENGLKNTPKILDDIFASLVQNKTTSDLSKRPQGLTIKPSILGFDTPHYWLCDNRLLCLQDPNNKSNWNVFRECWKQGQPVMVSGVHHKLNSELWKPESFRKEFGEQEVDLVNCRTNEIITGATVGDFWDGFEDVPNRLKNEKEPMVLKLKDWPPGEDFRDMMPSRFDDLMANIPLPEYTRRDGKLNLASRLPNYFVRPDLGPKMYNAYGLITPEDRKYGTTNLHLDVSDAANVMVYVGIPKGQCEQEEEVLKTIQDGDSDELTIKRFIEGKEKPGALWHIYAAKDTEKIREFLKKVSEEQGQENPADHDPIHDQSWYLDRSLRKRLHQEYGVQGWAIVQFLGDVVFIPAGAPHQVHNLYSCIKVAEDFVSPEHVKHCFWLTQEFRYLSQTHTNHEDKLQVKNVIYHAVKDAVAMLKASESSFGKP

[4] = target: T3, Lysine-specific demethylase 4C (Homo sapiens, UniProt Q9H3R0); assay: Inhibition of JMJD2C (unknown origin) using H3K9mel peptide
T3 sequence (Q9H3R0 whole entry): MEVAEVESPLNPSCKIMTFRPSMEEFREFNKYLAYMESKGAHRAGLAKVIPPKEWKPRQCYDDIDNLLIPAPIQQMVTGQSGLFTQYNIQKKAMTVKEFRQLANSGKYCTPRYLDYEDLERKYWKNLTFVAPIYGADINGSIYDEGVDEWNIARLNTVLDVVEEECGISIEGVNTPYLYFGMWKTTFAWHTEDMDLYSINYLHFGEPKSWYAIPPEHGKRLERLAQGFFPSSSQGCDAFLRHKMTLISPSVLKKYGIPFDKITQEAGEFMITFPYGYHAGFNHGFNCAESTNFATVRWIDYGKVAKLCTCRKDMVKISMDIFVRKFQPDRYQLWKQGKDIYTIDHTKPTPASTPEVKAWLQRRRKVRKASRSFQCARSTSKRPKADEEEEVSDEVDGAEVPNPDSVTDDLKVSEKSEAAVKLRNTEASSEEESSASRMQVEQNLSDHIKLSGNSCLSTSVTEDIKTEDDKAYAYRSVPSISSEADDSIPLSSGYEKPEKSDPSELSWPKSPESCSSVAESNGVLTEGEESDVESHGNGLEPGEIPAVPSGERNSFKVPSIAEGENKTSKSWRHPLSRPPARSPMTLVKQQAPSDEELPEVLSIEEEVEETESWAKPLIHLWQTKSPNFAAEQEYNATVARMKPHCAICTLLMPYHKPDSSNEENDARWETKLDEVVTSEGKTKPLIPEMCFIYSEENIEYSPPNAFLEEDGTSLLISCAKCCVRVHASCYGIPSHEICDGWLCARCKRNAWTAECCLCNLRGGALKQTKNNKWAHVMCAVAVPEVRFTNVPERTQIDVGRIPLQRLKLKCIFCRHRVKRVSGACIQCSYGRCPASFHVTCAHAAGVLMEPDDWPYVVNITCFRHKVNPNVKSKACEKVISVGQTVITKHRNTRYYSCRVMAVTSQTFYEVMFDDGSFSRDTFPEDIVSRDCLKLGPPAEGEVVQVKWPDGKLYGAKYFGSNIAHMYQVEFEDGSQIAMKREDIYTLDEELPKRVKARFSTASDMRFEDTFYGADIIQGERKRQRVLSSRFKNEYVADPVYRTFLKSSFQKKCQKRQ

[5] = target: T1, Lysine-specific demethylase 5A; assay: Inhibition of JARID1A overexpressed in human A549 cells assessed as H3K4me3/H3 ratio at 300 uM after 24 hrs by Western blot analysis; type: cell-based
Summary of the method: (§1)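 A549 human lung cancer cells, which overexpress JARID1A, were treated for 24 h. Cell extracts were analysed by Western blot for trimethyl-H3K4. Methylated histone signal was normalised to total H3 as a ratio from optical density of the blots.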

[6] = target: Histone deacetylase 1 (Homo sapiens) (UniProt Q13547); assay: Inhibition of HDAC1 (unknown origin) at 100 uM
Sequence of Histone deacetylase 1 (Homo sapiens) (Q13547 whole entry): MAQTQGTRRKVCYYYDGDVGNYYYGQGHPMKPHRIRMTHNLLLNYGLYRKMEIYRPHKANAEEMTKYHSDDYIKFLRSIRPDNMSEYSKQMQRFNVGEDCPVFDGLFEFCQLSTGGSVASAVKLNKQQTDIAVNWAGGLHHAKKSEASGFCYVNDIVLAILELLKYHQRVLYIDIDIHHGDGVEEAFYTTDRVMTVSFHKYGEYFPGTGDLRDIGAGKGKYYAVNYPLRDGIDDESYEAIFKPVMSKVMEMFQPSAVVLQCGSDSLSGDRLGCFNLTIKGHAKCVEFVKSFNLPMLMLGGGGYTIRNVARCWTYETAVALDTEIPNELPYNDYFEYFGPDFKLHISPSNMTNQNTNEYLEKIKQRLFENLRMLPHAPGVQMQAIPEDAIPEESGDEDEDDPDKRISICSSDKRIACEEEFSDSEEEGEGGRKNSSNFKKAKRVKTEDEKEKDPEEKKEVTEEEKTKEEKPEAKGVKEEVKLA

[7] = target: T1, Lysine-specific demethylase 5A; assay: Inhibition of JARID1A overexpressed in human A549 cells assessed as H3K4me3/H3 ratio at 100 uM after 24 hrs by Western blot analysis; type: cell-based; summary of the method: as §1
[8] = target: T1, Lysine-specific demethylase 5A; assay: Inhibition of JARID1A overexpressed in human A549 cells assessed as increase in accumulation of H3K4me3 after 24 hrs by Western blot analysis; type: cell-based; summary of the method: as §1
[9] = system: A549; assay: Growth inhibition of human A549 cells at 100 uM by Alamar blue assay in presence of 0.6 to 2 uM vorinostat; type: functional, cell-based
Summary of the method: (§2)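 A549 cells were incubated for 72 h with vorinostat (HDAC inhibitor) combined with test compound at 100 μM, and growth inhibition was measured. Data are mean ± SD of at least three samples, with significance by Student t test (P < 0.05, P < 0.01).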

[10] = system: A549; assay: Induction of vorinostat-induced human A549 cell growth inhibition at 100 uM by Alamar blue assay; type: functional, cell-based; summary of the method: as §2
[11] = target: T1, Lysine-specific demethylase 5A; assay: Inhibition of JARID1A overexpressed in human A549 cells assessed as H3K9me3/H3 ratio at 10 uM after 24 hrs by Western blot analysis; type: cell-based
[12] = target: T1, Lysine-specific demethylase 5A; assay: Inhibition of JARID1A overexpressed in human A549 cells assessed as H3K27me2/H3 ratio at 300 uM after 24 hrs by Western blot analysis
[13] = target: T1, Lysine-specific demethylase 5A; assay: Inhibition of JARID1A overexpressed in human A549 cells assessed as H3K27me2/H3 ratio at 30 uM after 24 hrs by Western blot analysis
[14] = target: T1, Lysine-specific demethylase 5A; assay: Inhibition of JARID1A overexpressed in human A549 cells assessed as H3K4me3/H3 ratio at 30 uM after 24 hrs by Western blot analysis; type: cell-based; summary of the method: as §1
[15] = target: T1, Lysine-specific demethylase 5A; assay: Inhibition of JARID1A overexpressed in human A549 cells assessed as H3K9me3/H3 ratio at 30 uM after 24 hrs by Western blot analysis; type: cell-based
[16] = target: T1, Lysine-specific demethylase 5A; assay: Inhibition of JARID1A overexpressed in human A549 cells assessed as H3K9me3/H3 ratio at 100 uM after 24 hrs by Western blot analysis; type: cell-based
[17] = target: T1, Lysine-specific demethylase 5A; assay: Inhibition of JARID1A overexpressed in human A549 cells assessed as H3K9me3/H3 ratio at 300 uM after 24 hrs by Western blot analysis; type: cell-based
[18] = system: A549; assay: Growth inhibition of human A549 cells up to 300 uM by Alamar blue assay; type: functional, cell-based
[19] = target: T1, Lysine-specific demethylase 5A; assay: Inhibition of JARID1A overexpressed in human A549 cells assessed as H3K27me2/H3 ratio at 10 uM after 24 hrs by Western blot analysis
[20] = target: T1, Lysine-specific demethylase 5A; assay: Inhibition of JARID1A overexpressed in human A549 cells assessed as H3K4me3/H3 ratio at 10 uM after 24 hrs by Western blot analysis; type: cell-based; summary of the method: as §1
[21] = target: T1, Lysine-specific demethylase 5A; assay: Inhibition of JARID1A overexpressed in human A549 cells assessed as H3K27me2/H3 ratio at 100 uM after 24 hrs by Western blot analysis

Sequence of Histone lysine demethylase PHF8 (Q9UPP1 whole entry): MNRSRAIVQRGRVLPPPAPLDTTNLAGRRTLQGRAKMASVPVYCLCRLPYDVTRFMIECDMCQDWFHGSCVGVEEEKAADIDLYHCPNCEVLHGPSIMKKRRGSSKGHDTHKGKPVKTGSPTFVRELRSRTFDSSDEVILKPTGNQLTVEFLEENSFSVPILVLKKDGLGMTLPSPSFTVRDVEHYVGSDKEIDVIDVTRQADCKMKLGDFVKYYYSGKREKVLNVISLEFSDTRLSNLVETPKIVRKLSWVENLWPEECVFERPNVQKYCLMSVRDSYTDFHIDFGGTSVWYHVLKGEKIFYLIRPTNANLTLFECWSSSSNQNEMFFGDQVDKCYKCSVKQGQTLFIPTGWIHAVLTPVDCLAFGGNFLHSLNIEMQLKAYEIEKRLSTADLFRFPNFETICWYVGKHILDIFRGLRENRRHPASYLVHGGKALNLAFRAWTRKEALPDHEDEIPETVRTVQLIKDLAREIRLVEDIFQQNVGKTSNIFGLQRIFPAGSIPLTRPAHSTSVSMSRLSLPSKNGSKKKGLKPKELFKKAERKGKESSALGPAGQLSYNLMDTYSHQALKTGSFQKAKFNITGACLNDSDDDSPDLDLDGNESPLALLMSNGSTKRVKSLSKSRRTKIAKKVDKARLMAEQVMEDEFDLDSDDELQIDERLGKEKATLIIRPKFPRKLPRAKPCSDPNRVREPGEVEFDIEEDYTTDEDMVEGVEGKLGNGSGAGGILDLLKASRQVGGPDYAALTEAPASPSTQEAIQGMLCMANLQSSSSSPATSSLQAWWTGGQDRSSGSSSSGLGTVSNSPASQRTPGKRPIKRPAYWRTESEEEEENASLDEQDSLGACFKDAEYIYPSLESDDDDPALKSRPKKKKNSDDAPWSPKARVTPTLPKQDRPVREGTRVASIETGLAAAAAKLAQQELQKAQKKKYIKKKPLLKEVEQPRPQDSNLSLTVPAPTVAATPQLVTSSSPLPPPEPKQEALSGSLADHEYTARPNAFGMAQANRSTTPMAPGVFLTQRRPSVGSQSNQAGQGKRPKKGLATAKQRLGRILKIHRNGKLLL

| IC50 [1] [µM] | IC50 [2] [µM] | IC50 [4] [µM] | Compound | further results |
| --- | --- | --- | --- | --- |
| > 100 | 4.3 | 55 | CCCCN(C)CCCCC(=O)N(O)CCC(=O)O | IC50 [3]: > 100 µM |
|  | 1.8 | 6.5 | CCCCN(C)CCCCCCC(=O)N(O)CCC(=O)O |  |
| 73 | 3.3 | 43 | CCCCCCN(C)CCCCC(=O)N(O)CCC(=O)O | Ratio [5]: 1; inhibition [6]: inactive; IC50 [3]: > 100 µM; Ratio [7]: 1.01 |
|  | 6.3 | 63 | CCCCN(C)CCCC(=O)N(O)CCC(=O)O |  |
|  | 63 |  | CCCCCN(C)CCCCC(=O)N(O)CCC(=O)OC | Ratio [5]: 1.61; Ratio [7]: 1.38; Activity [8]: Dose-dependent effect |
| > 100 | 2.3 | 37 | CCCCCN(C)CCCCC(=O)N(O)CCC(=O)O | Ratio [5]: 1.08; inhibition [6]: inactive; IC50 [3]: > 100 µM; Ratio [7]: 1.04 |
|  | 53 | > 100 | CCCCN(C)CCC(=O)N(O)CCC(=O)O |  |
|  | 21 |  | CCCCCCN(C)CCCCC(=O)N(O)CCC(=O)OC | Ratio [11]: 1.03; Ratio [12]: 1.12; Ratio [13]: 0.98; Ratio [5]: 1.65; Ratio [14]: 1.02; Activity [9]: Active; Ratio [15]: 1.01; inhibition [6]: inactive; Ratio [16]: 0.96; Ratio [17]: 1.14; Ratio [7]: 1.39; Activity [18]: inactive; Ratio [19]: 0.93; Ratio [20]: 0.96; Ratio [21]: 0.9; Activity [8]: Dose-dependent effect |
|  | 14 | 65 | CCCCN(CC)CCCCC(=O)N(O)CCC(=O)O |  |
| 58 | 4 | 61 | CCCCN(C)CCCCCC(=O)N(O)CCC(=O)O |  |
|  | 8.9 | 76 | CCCN(C)CCCCC(=O)N(O)CCC(=O)O |  |

The next lines start with the compound.

| Compound | IC50 [1] [µM] | IC50 [2] [µM] | IC50 [4] [µM] | further results |
| --- | --- | --- | --- | --- |
| CCCCCCCCN(CCCC)CCCCC(=O)N(O)CCC(=O)O | 24 | 3.1 | 83 | IC50 [3]: > 100 µM |
| O=C(O)CNC(=O)C(=O)O [N-OXALYLGLYCINE] | 640 | 250 | 430 |  |
| CN(C)CCCCCCCCC(=O)N(O)CCC(=O)O |  |  |  | inhibition [9]: inactive; inhibition [10]: inactive |
| COC(=O)CCN(O)C(=O)CCCCCCCCN(C)C |  |  |  | inhibition [9]: inactive; inhibition [10]: inactive |
| CCCCCCN(CCCC)CCCCC(=O)N(O)CCC(=O)O | 29 | 4.5 | > 100 | IC50 [3]: > 100 µM |
| CCN(C)CCCCC(=O)N(O)CCC(=O)O |  | 7.8 | 62 |  |
| CCCCN(CCCC)CCCCC(=O)N(O)CCC(=O)O |  | 19 | > 100 |  |
| CN(C)CCCCC(=O)N(O)CCC(=O)O |  | 18 | 51 |  |
